Results: ChEMBL document CHEMBL1153367, “Synthesis and evaluation of lysine derived sulfamides as histone deacetylase inhibitors” (Bioorg Med Chem Lett, 2009)
pIC50: −log10 of the molar value.

Assays:
Histone deacetylase [1] = experiment: Inhibition of HDAC in HEK293T cells by whole cell assay; format: cell-based, Homo sapiens; conditions: hek-293t
Method in brief: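 Cultured 293T cells exposed to inhibitors for 16 h, then given the membrane-permeable substrate Boc-Ac-Lys-AMC for 90 min at 37 °C. Quenched with trypsin (1 mg/mL final) and TSA, then lysed in 1% NP-40. Fluorescence read at Ex 360/Em 470 nm; IC50 reported. Values are means of at least two experiments.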

[2] = target: T1, Protein deacetylase HDAC6 (Homo sapiens, UniProt Q9UBN7); experiment: Inhibition of human recombinant His-tagged HDAC6 expressed in baculovirus
T1 sequence (Q9UBN7 whole entry): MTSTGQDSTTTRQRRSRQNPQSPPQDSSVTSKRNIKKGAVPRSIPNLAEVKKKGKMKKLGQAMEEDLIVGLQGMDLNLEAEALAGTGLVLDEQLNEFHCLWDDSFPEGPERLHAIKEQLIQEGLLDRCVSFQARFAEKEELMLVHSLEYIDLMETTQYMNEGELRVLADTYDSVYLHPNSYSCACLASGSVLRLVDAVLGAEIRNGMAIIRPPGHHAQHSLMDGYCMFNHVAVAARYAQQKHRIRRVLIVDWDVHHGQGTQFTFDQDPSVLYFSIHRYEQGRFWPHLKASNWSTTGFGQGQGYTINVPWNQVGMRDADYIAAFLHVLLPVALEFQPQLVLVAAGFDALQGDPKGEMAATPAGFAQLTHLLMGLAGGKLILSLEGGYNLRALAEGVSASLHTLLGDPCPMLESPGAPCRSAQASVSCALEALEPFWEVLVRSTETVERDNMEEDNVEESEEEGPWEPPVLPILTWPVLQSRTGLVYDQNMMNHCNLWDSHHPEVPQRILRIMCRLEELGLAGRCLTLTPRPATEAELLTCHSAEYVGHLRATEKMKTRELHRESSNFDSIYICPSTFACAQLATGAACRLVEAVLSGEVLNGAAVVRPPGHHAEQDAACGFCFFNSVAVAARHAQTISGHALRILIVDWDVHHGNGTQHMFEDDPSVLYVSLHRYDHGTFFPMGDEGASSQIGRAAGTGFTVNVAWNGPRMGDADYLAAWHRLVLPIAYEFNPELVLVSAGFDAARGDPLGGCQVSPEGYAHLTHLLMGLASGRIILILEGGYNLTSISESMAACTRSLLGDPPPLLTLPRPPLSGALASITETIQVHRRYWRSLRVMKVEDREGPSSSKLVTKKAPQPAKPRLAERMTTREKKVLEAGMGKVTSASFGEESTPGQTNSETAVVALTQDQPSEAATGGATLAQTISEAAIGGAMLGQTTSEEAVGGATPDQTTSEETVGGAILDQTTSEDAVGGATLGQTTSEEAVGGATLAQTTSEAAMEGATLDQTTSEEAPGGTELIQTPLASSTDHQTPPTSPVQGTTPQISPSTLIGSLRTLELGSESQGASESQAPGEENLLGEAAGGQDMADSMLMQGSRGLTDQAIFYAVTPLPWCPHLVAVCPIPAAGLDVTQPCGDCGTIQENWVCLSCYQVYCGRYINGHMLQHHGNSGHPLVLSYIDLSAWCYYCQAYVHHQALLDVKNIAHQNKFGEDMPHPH
Method in brief: (§1)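 Enzyme preincubated with inhibitor 10 min at ambient temperature in 25 mM Hepes pH 8.0, 137 mM NaCl, 1 mM MgCl₂, 2.7 mM KCl. Coumarin-labeled acetyl-lysine substrate then added, incubated at 37 °C. Quenched with trypsin (1 mg/mL final) and TSA (1 μM final). Fluorescence read; IC50 from dose–response curves. Values are means of at least two experiments.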

Histone deacetylase 1 = Histone deacetylase 1 (Homo sapiens, UniProt Q13547); experiment: Inhibition of human recombinant FLAG-tagged HDAC1 expressed in baculovirus; method in brief: as §1
[3] = Oral bioavailability in rat; format: ADME, organism-based; conditions: in vivo
[4] = Clearance in iv dosed rat; format: ADME, organism-based; conditions: in vivo
[5] = Clearance in dog; format: ADME, organism-based, Canis lupus familiaris; conditions: in vivo
Plasma [6] = experiment: Metabolic stability in human plasma; format: ADME, cell-free
[7] = Volume of distribution at steady state in rat; format: ADME, organism-based; conditions: in vivo, read-out: Vdss
Plasma [8] = experiment: Metabolic stability in rat plasma; format: ADME, cell-free
[9] = Half life in dog; format: ADME, organism-based, Canis lupus familiaris; conditions: in vivo
[10] = Bioavailability in dog; format: ADME, organism-based, Canis lupus familiaris; conditions: in vivo
[11] = Half life in rat; format: ADME, organism-based; conditions: in vivo
[12] = Metabolic stability in rat plasma assessed as compound remaining after 1 hr; format: ADME, cell-free; conditions: read-out: Activity
Method in brief: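 Compound kept in rat plasma at 37 °C for 1 h; percentage of intact compound remaining was measured.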

Histone deacetylase [13] = experiment: Inhibition of HDAC in T24 cells assessed as histone H3 acetylation; conditions: Homo sapiens
Histone deacetylase [14] = experiment: Inhibition of HDAC in T24 cells assessed as alpha-tubulin acetylation; conditions: Homo sapiens
Homo sapiens = species: Homo sapiens; experiment: Selectivity for ratio of IC50 for human recombinant HDAC1 to IC50 for human recombinant HDAC6
Method in brief: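 HDAC1 and HDAC6 were each preincubated with compound for 10 min at ambient temperature in 25 mM Hepes pH 8.0, 137 mM NaCl, 1 mM MgCl2, 2.7 mM KCl. A coumarin-labeled acetyl-lysine substrate was then added at 37 °C. Reactions were quenched with trypsin (1 mg/mL final) plus TSA, and fluorescence was read. IC50s came from dose-response curves, as means of at least two experiments. The ratio is HDAC1 IC50 over HDAC6 IC50.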

Sequence of Histone deacetylase 1 (Q13547 whole entry): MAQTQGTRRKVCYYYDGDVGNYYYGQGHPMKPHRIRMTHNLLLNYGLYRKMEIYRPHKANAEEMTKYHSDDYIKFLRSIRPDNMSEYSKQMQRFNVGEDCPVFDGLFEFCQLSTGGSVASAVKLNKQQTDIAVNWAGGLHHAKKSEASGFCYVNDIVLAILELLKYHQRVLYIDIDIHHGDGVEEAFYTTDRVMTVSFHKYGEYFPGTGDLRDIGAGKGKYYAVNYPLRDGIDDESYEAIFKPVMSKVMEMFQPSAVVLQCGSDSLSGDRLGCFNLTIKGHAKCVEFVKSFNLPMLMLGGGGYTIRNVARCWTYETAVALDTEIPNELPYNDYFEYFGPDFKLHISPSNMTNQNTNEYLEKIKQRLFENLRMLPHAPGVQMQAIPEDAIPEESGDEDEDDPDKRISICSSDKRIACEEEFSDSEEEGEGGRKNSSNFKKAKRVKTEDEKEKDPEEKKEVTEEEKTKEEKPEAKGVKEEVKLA

Compound	IC50 (Histone deacetylase [1])	pIC50 [2]	pIC50 (Histone deacetylase 1)	also measured
NS(=O)(=O)NCCCC[C@H](NC(=O)OCc1cccnc1)C(=O)Nc1nc(-c2ccccc2)cs1	18000 nM	6.22	5.82	–
NS(=O)(=O)NCCCC[C@H](NC(=O)OCc1ccccc1)c1nc(-c2ccccc2)cs1	12000 nM	5.92	5.31	–
CC(C)(C)c1csc(NC(=O)[C@H](CCCCNS(N)(=O)=O)NC(=O)OCc2ccccc2)n1	9100 nM	6.08	5.44	–
NS(=O)(=O)NCCCC[C@H](NC(=O)Nc1ccccc1)C(=O)Nc1nc(-c2ccccc2)cs1	> 50000 nM	6.25	5.64	–
CN(C)CCOc1ccc(-c2nc([C@H](CCCCNS(N)(=O)=O)NC(=O)OCc3ccccc3)cs2)cc1	180 nM	6.05	6.41	bioavailability [3]: 0.5%; clearance [4]: 38.3 mL/min/kg; Vd [7]: 0.78 L/kg; half-life [11]: 1.6 h
COc1ccc2[nH]c(C)c(CC(=O)N[C@@H](CCCCNS(N)(=O)=O)C(=O)Nc3nc(-c4ccccc4)cs3)c2c1	590 nM	5.92	7.19	–
NS(=O)(=O)NCCCC[C@H](NC(=O)OCc1ccc(Cl)cc1)C(=O)Nc1nc(-c2ccccc2)cs1	6800 nM	6.28	6.24	–
NS(=O)(=O)NCCCC[C@H](NC(=O)OCc1ccccc1)C(=O)Nc1nccs1	> 50000 nM	5.39	< 5.00	–
CCOC(=O)c1csc(NC(=O)[C@H](CCCCNS(N)(=O)=O)NC(=O)OCc2ccccc2)n1	> 50000 nM	6.24	< 5.00	–
NS(=O)(=O)NCCCC[C@H](NC(=O)OCc1ccccc1)c1nnc(-c2ccccc2)o1	9900 nM	5.74	5.49	–
NS(=O)(=O)NCCCC[C@H](NS(=O)(=O)Cc1ccccc1)C(=O)Nc1nc(-c2ccccc2)cs1	38000 nM	6.28	5.85	–
Cn1nc([C@H](CCCCNS(N)(=O)=O)NC(=O)OCc2ccccc2)nc1-c1ccccc1	> 50000 nM	5.70	5.37	–
NS(=O)(=O)NCCCC[C@H](NC(=O)OCc1ccccc1)C(=O)Nc1nc(-c2ccccc2)cs1	2300 nM	–	–	remaining at 1 h [12]: 3%; bioavailability [3]: 4.9%; clearance [4]: 41.7 mL/min/kg; EC50 (Histone deacetylase [13]): 700 nM; Vd [7]: 0.02 L/kg; EC50 (Histone deacetylase [14]): 600 nM; half-life [11]: 0.025 h
N[C@@H](CCCCNS(N)(=O)=O)C(=O)Nc1nc(-c2ccccc2)cs1	> 50000 nM	5.96	< 5.00	–
CC(C)c1ccc(-c2csc(NC(=O)[C@H](CCCCNS(N)(=O)=O)NC(=O)OCc3ccccc3)n2)cc1	3200 nM	5.85	6.28	–
NS(=O)(=O)NCCCC[C@H](NC(=O)OCc1ccccc1)c1nc(-c2ccc(F)cc2)no1	> 50000 nM	5.77	< 5.00	–

Continued, in another order:

IC50 (Histone deacetylase [1])	pIC50 [2]	pIC50 (Histone deacetylase 1)	Compound	also measured
530 nM	6.70	6.92	COc1ccc(-c2csc(NC(=O)[C@H](CCCCNS(N)(=O)=O)NC(=O)OCc3ccccc3)n2)cc1	–
620 nM	6.32	6.70	NS(=O)(=O)NCCCC[C@H](NC(=O)OCc1ccccc1)c1nc2cc(-c3cccs3)ccc2[nH]1	bioavailability [3]: 0.5%; clearance [4]: 6.83 mL/min/kg; clearance [5]: 8.5 mL/min/kg; Stability (Plasma [6]): Stable; Vd [7]: 0.03 L/kg; Stability (Plasma [8]): Stable; half-life [9]: 5.7 h; bioavailability [10]: 6%; half-life [11]: 1.2 h
–	6.32	6.30	COc1ccc(-c2nc([C@H](CCCCNS(N)(=O)=O)NC(=O)OCc3ccccc3)cs2)cc1	–
7200 nM	6.35	6.07	NS(=O)(=O)NCCCC[C@H](NC(=O)OCc1ccccc1)C(=O)Nc1nc(-c2ccccc2)c(-c2ccccc2)s1	–
3600 nM	6.55	6.46	NS(=O)(=O)NCCCC[C@H](NC(=O)OCc1cccc(Cl)c1)C(=O)Nc1nc(-c2ccccc2)cs1	–
29000 nM	6.43	6.46	NS(=O)(=O)NCCCC[C@H](NC(=O)NCc1ccc(F)cc1)C(=O)Nc1nc(-c2ccccc2)cs1	–
6100 nM	6.82	6.15	NS(=O)(=O)NCCCC[C@H](NC(=O)Cc1ccccc1)C(=O)Nc1nc(-c2ccccc2)cs1	–
17000 nM	6.70	5.60	CCOC(=O)N[C@@H](CCCCNS(N)(=O)=O)C(=O)Nc1nc(-c2ccccc2)cs1	–
19000 nM	6.72	5.35	NS(=O)(=O)NCCCC[C@H](NC(=O)OCc1ccccc1)C(=O)Nc1nc2ccccc2s1	–
3200 nM	6.38	6.34	COc1cccc(-c2csc(NC(=O)[C@H](CCCCNS(N)(=O)=O)NC(=O)OCc3ccccc3)n2)c1	–
9500 nM	7.00	5.54	NS(=O)(=O)NCCCC[C@H](NC(=O)OCc1ccccc1)c1nc2ccccc2[nH]1	–
4900 nM	6.60	6.82	NS(=O)(=O)NCCCC[C@H](NC(=O)OCc1ccccc1)C(=O)Nc1nc(-c2ccc(Cl)cc2)cs1	–
5800 nM	6.40	6.10	NS(=O)(=O)NCCCC[C@H](NC(=O)OCc1ccccc1)c1csc(-c2ccccc2)n1	Ratio IC50 (Homo sapiens): 2
2200 nM	6.39	6.54	NS(=O)(=O)NCCCC[C@H](NC(=O)OCc1ccccc1)c1c[nH]c(-c2ccccc2)n1	–
6400 nM	6.49	5.62	NS(=O)(=O)NCCCC[C@H](NC(=O)OCc1ccccc1)c1n[nH]c(-c2ccccc2)n1	–
